Source: ChEMBL document CHEMBL1138361, “4-acyl-1-(4-aminoalkoxyphenyl)-2-ketopiperazines as a novel class of non-brain-penetrant histamine H3 receptor antagonists” (J Med Chem, 2007)

Tests used:
[1] = Partition coefficient, log D at pH 7.4; format: physicochemical; details: octanol/water
How it was run: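 Compound in phosphate buffer was shaken with buffer-saturated octanol (3 × 50 inversions). Phases were separated by centrifugation at 300g for 15 min. Both phases were quantified by HPLC, and log D was calculated from peak areas normalized to injection volume.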

[2] = Clearance in CD Sprague-Dawley rat at 1.0 mg/kg, iv; format: ADME, organism-based; design: dose 1 mg/kg, route intravenous; details: in vivo
How it was run: (§1)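 Single iv and oral doses given to male CD Sprague-Dawley rats (1 mg/kg iv, 3 mg/kg po) and male Beagle dogs (1 mg/kg iv, 2 mg/kg po). Vehicle was a DMSO-PEG 200-water (5:45:50) solution. Serial and terminal blood samples were taken at time points up to 7, 12 or 24 h postdose.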

[3] = Cmax in CD Sprague-Dawley rat at 1.0 mg/kg, iv; format: ADME, organism-based; design: dose 1 mg/kg, route intravenous; details: in vivo; how it was run: as §1
[4] = Cmax in Beagle dog at 2.0 mg/kg, po; format: ADME, organism-based, Canis lupus familiaris; design: dose 2 mg/kg, route oral; details: in vivo; how it was run: as §1
[5] = Cmax in CD Sprague-Dawley rat at 3.0 mg/kg, po; format: ADME, organism-based; design: dose 3 mg/kg, route oral; details: in vivo; how it was run: as §1
[6] = Oral bioavailability in CD Sprague-Dawley rat at 3.0 mg/kg, po; format: ADME, organism-based; details: in vivo; how it was run: as §1
[7] = Tmax in CD Sprague-Dawley rat at 3.0 mg/kg, po; format: ADME, organism-based; design: dose 3 mg/kg, route oral; details: in vivo; how it was run: as §1
[8] = AUC in Beagle dog at 1.0 mg/kg, iv; format: ADME, organism-based, Canis lupus familiaris; design: dose 1 mg/kg, route intravenous; details: plasma; how it was run: as §1
[9] = Cmax in Beagle dog at 1.0 mg/kg, iv; format: ADME, organism-based, Canis lupus familiaris; design: dose 1 mg/kg, route intravenous; details: in vivo; how it was run: as §1
[10] = Oral bioavailability in Beagle dog at 2.0 mg/kg, po; format: ADME, organism-based, Canis lupus familiaris; details: in vivo; how it was run: as §1
[11] = Tmax in CD Sprague-Dawley rat at 1.0 mg/kg, iv; format: ADME, organism-based; design: dose 1 mg/kg, route intravenous; details: in vivo; how it was run: as §1
[12] = Tmax in Beagle dog at 2.0 mg/kg, po; format: ADME, organism-based, Canis lupus familiaris; design: dose 2 mg/kg, route oral; details: in vivo; how it was run: as §1
[13] = Half life in CD Sprague-Dawley rat at 1.0 mg/kg, iv; format: ADME, organism-based; design: dose 1 mg/kg, route intravenous; details: in vivo; how it was run: as §1
[14] = AUC in Beagle dog at 2.0 mg/kg, po; format: ADME, organism-based, Canis lupus familiaris; design: dose 2 mg/kg, route oral; details: plasma; how it was run: as §1
[15] = AUC in CD Sprague-Dawley rat at 1.0 mg/kg, iv; format: ADME, organism-based; design: dose 1 mg/kg, route intravenous; details: plasma; how it was run: as §1
[16] = Tmax in Beagle dog at 1.0 mg/kg, iv; format: ADME, organism-based, Canis lupus familiaris; design: dose 1 mg/kg, route intravenous; details: in vivo; how it was run: as §1
[17] = Ratio of drug level in brain to blood in CD Sprague-Dawley rat at 1 mg/kg, iv after 5 mins; format: ADME, organism-based; design: dose 1 mg/kg, route intravenous; details: brain and blood
How it was run: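 Male CD Sprague-Dawley rats were dosed iv in DMSO-PEG 200-water (5:45:50). Blood and brain were collected 5 min postdose under terminal isoflurane anesthesia. Blood was protein-precipitated; brain was homogenized and extracted. Parent drug was quantified by LCMS/MS.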

[18] = AUC in CD Sprague-Dawley rat at 3.0 mg/kg, po; format: ADME, organism-based; design: dose 3 mg/kg, route oral; details: plasma; how it was run: as §1
[19] = Volume of distribution in CD Sprague-Dawley rat at 1.0 mg/kg, iv; format: ADME, organism-based; design: dose 1 mg/kg, route intravenous; details: in vivo; how it was run: as §1
[20] = AUC in CD Sprague-Dawley rat at 2.9 mg/kg, po; format: ADME, organism-based; design: dose 2.9 mg/kg, route oral; details: plasma
[21] = Oral bioavailability in CD Sprague-Dawley rat at 2.9 mg/kg, po; format: ADME, organism-based; details: in vivo
[22] = Tmax in CD Sprague-Dawley rat at 2.9 mg/kg, po; format: ADME, organism-based; design: dose 2.9 mg/kg, route oral; details: in vivo
[23] = Cmax in CD Sprague-Dawley rat at 2.9 mg/kg, po; format: ADME, organism-based; design: dose 2.9 mg/kg, route oral; details: in vivo
[24] = Volume of distribution in Beagle dog at 1.0 mg/kg, iv; format: ADME, organism-based, Canis lupus familiaris; design: dose 1 mg/kg, route intravenous; details: in vivo; how it was run: as §1
[25] = Clearance in Beagle dog at 1.0 mg/kg, iv; format: ADME, organism-based, Canis lupus familiaris; design: dose 1 mg/kg, route intravenous; details: in vivo; how it was run: as §1
[26] = Half life in Beagle dog at 1.0 mg/kg, iv; format: ADME, organism-based, Canis lupus familiaris; design: dose 1 mg/kg, route intravenous; details: in vivo; how it was run: as §1

Compound: N#Cc1ccc(C(=O)N2CCN(c3ccc(OC4CCN(C5CCCC5)CC4)cc3)C(=O)C2)cc1
- logD [1]: 0.37

Compound: O=C(c1ccc(F)cc1F)N1CCN(c2ccc(OC3CCN(C4CCC4)CC3)cc2)C(=O)C1
- logD [1]: 0.95

Compound: O=C(c1ccc(F)cc1)N1CCN(c2ccc(OCCCN3CCCCC3)cc2)C(=O)C1.O=CO
- clearance [2]: 37 mL/min/kg
- Cmax [3]: 300 ng/mL
- Cmax [4]: 400 ng/mL
- Cmax [5]: 155 ng/mL
- logD [1]: 0.12
- bioavailability [6]: 61%
- Tmax [7]: 3 h
- AUC [8]: 1570 ng·h/mL
- Cmax [9]: 530 ng/mL
- bioavailability [10]: 86%
- Tmax [11]: 4.8 min
- Tmax [12]: 0.75 h
- half-life [13]: 1.5 h
- AUC [14]: 3090 ng·h/mL
- AUC [15]: 437 ng·h/mL
- Tmax [16]: 4.8 min
- Kp at 5 min [17]: 0.3
- AUC [18]: 805 ng·h/mL
- Vd [19]: 2.4 L/kg

Compound: O=C(c1ccc(F)cc1)N1CCN(c2ccc(OC3CCN(C4CCCC4)CC3)cc2)C(=O)C1
- logD [1]: 0.88

Compound: C[C@H]1CCCN1CCCOc1ccc(N2CCN(C(=O)c3ccc(C#N)cc3)CC2=O)cc1
- logD [1]: -0.6

Compound: CS(=O)(=O)c1ccc(C(=O)N2CCN(c3ccc(OCCCN4CCCCC4)cc3)C(=O)C2)cc1
- logD [1]: -1.19

Compound: Cl.O=C(c1ccc(F)cc1)N1CCN(c2ccc(OC3CCN(C4CCC4)CC3)cc2)C(=O)C1
- clearance [2]: 18 mL/min/kg
- Cmax [3]: 337 ng/mL
- logD [1]: 0.9
- AUC [20]: 760 ng·h/mL
- bioavailability [21]: 35%
- Tmax [11]: 4.8 min
- half-life [13]: 2 h
- AUC [15]: 837 ng·h/mL
- Tmax [22]: 2 h
- Vd [19]: 2.5 L/kg
- Cmax [23]: 91 ng/mL

Compound: C[C@@H]1CCCN1CCCOc1ccc(N2CCN(C(=O)c3ccc(F)cc3)CC2=O)cc1
- logD [1]: -0.13

Compound: CS(=O)(=O)c1cccc(C(=O)N2CCN(c3ccc(OCCCN4CCCCC4)cc3)C(=O)C2)c1
- logD [1]: -1.22

Compound: O=C(c1cc(F)cc(F)c1)N1CCN(c2ccc(OCCCN3CCCC3)cc2)C(=O)C1
- logD [1]: -0.38

Compound: CS(=O)(=O)c1cccc(C(=O)N2CCN(c3ccc(OC4CCN(C5CCCC5)CC4)cc3)C(=O)C2)c1
- logD [1]: -0.41

Compound: N#Cc1ccc(C(=O)N2CCN(c3ccc(OCCCN4CCCC4)cc3)C(=O)C2)cc1
- logD [1]: -1.07

Compound: O=C(c1ccc(F)cc1F)N1CCN(c2ccc(OCCCN3CCCC3)cc2)C(=O)C1
- logD [1]: -0.45

Compound: O=C(c1ccc(F)cc1F)N1CCN(c2ccc(OCCCN3CCCCCC3)cc2)C(=O)C1
- logD [1]: 0.15

Compound: CC(C)N1CCC(Oc2ccc(N3CCN(C(=O)c4ccc(C#N)cc4)CC3=O)cc2)CC1
- logD [1]: -0.64

Compound: O=C(c1cc(F)cc(F)c1)N1CCN(c2ccc(OCCCN3CCCCCC3)cc2)C(=O)C1
- logD [1]: 0.24

Compound: O=C(c1ccccc1)N1CCN(c2ccc(OC3CCN(C4CCC4)CC3)cc2)C(=O)C1
- logD [1]: 0.73

Compound: C[C@H]1CCCN1CCCOc1ccc(N2CCN(C(=O)c3ccc(F)cc3F)CC2=O)cc1
- logD [1]: -0.13

Compound: O=C(c1ccc(F)cc1)N1CCN(c2ccc(OCCCN3CCCCC3)cc2)C(=O)C1
- Log D [1]: 0.11
- Vd [24]: 2.9 L/kg
- clearance [25]: 9 mL/min/kg
- half-life [26]: 4.3 h

Compound: C[C@H]1CCCN1CCCOc1ccc(N2CCN(C(=O)c3ccc(F)cc3)CC2=O)cc1
- logD [1]: -0.18

Compound: N#Cc1ccc(C(=O)N2CCN(c3ccc(OC4CCN(C5CCC5)CC4)cc3)C(=O)C2)cc1.O=CO
- clearance [2]: 27 mL/min/kg
- Cmax [3]: 350 ng/mL
- Cmax [4]: 294 ng/mL
- Cmax [5]: 149 ng/mL
- logD [1]: 0.38
- Tmax [7]: 1 h
- AUC [8]: 1100 ng·h/mL
- Cmax [9]: 419 ng/mL
- bioavailability [10]: 69%
- Tmax [11]: 4.8 min
- Vd [24]: 2.3 L/kg
- clearance [25]: 15 mL/min/kg
- half-life [26]: 2.3 h
- Tmax [12]: 1 h
- half-life [13]: 1.4 h
- AUC [14]: 1540 ng·h/mL
- AUC [15]: 601 ng·h/mL
- Tmax [16]: 4.8 min
- Kp at 5 min [17]: 0.2
- AUC [18]: 1150 ng·h/mL
- Vd [19]: 2.2 L/kg

Compound: CC(C)(C)C(=O)N1CCN(c2ccc(OCCCN3CCCCC3)cc2)C(=O)C1.Cl
- logD [1]: -0.02
- Kp at 5 min [17]: 0.1

Compound: O=C(c1ccc(C(=O)N2CCN(c3ccc(OCCCN4CCCCC4)cc3)C(=O)C2)cc1)N1CCC1
- logD [1]: -0.95

Compound: O=C(c1ccncc1)N1CCN(c2ccc(OCCCN3CCCCC3)cc2)C(=O)C1
- logD [1]: -1.6
